We go through 1 compound from ChEMBL document CHEMBL1781977, “Design and synthesis of 3,5-diarylisoxazole derivatives as novel class of anti-hyperglycemic and lipid lowering agents” (Bioorg Med Chem, 2009).

Calls of active or inactive are those of the source. The rule behind the calls is not given here.

The test system of experiment [1] is Rattus norvegicus. Put plainly: Antihyperglycemic activity in Charles Foster/Wistar albino rat assessed as reduction in blood glucose level at 100 mg/kg, po administered 30 mins before sucrose challenge. The class given is functional. A digest of the protocol: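 Male Charles Foster/Wistar rats, 160 ± 20 g, fasted 16 h; animals with glucose 60–80 mg/dl used, 5–6 per group. Given 100 mg/kg orally as suspension in 1.0% gum acacia (controls vehicle alone). Sucrose 10.0 g/kg orally 30 min later. Glucometer readings at 30, 60, 90, 120 min. Percent activity derived from AUC of treated versus control groups.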

The test system of experiment [2] is Rattus norvegicus. Kind of experiment: Antihyperglycemic activity against sucrose challenged streptozotocin-induced diabetic Sprague-Dawley albino rat assessed as reduction in blood glucose level at 100 mg/kg, po administered 30 mins before sucrose challenge measured after 5 hrs. The class given is functional. A digest of the protocol:
(§1)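 Male Sprague Dawley rats, 160 ± 20 g, fasted overnight, given streptozotocin 60 mg/kg ip in 100 mM citrate pH 4.5. Rats with glucose 144–270 mg/dl at 48 h count as diabetic, 5–6 per group. Dosed 100 mg/kg orally in 1.0% gum acacia. Sucrose 2.5 g/kg given 30 min later. Glucose read at 30–300 min and 24 h. Non-responders excluded.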

For experiment [3], the system named is Rattus norvegicus. Put plainly: Antihyperglycemic activity against sucrose challenged streptozotocin-induced diabetic Sprague-Dawley albino rat assessed as reduction in blood glucose level at 100 mg/kg, po administered 30 mins before sucrose challenge measured after 24 hrs. The experiment is classed as functional. The gist of the method: as §1
The species named for experiment [4] is Mus musculus. Put plainly: Antihyperglycemic activity in C57BL/Ks db/db mouse assessed as reduction in blood glucose level measured after 3 days relative to control. The experiment is classed as functional.
The subject of experiment [5] is Rattus norvegicus. Put plainly: Antihyperglycemic activity against sucrose challenged streptozotocin-induced diabetic Sprague-Dawley albino rat assessed as reduction in blood glucose level at 7.5 mg/kg, po administered 30 mins before sucrose challenge. The class given is functional. The gist of the method:
(§2)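 Streptozotocin-diabetic Sprague Dawley rats: streptozotocin 60 mg/kg ip in citrate pH 4.5; rats at 144–270 mg/dl after 48 h used. Oral doses of 7.5–100 mg/kg in 1.0% gum acacia, then sucrose 2.5 g/kg. Glucose measured at 30, 60, 90, 120, 180, 240, 300 and 1440 min. ED50 taken from dose response. Mean ± SD, n = 5; Dunnett's test.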

Experiment [6] has as its system Rattus norvegicus. Kind of experiment: Antihyperglycemic activity against sucrose challenged streptozotocin-induced diabetic Sprague-Dawley albino rat assessed as reduction in blood glucose level at 15 mg/kg, po administered 30 mins before sucrose challenge. The class given is functional. A digest of the protocol: as §2
Experiment [7] relates to Rattus norvegicus. Put plainly: Antihyperglycemic activity against sucrose challenged streptozotocin-induced diabetic Sprague-Dawley albino rat assessed as reduction in blood glucose level at 25 mg/kg, po administered 30 mins before sucrose challenge. The experiment is classed as functional. A digest of the protocol:
as §2

The subject of experiment [8] is Rattus norvegicus. Kind of experiment: Antihyperglycemic activity against sucrose challenged streptozotocin-induced diabetic Sprague-Dawley albino rat assessed as reduction in blood glucose level at 50 mg/kg, po administered 30 mins before sucrose challenge. The class given is functional. A digest of the protocol: as §2
In experiment [9] the test system is Rattus norvegicus. Kind of experiment: Antihyperglycemic activity against sucrose challenged streptozotocin-induced diabetic Sprague-Dawley albino rat assessed as reduction in blood glucose level at 100 mg/kg, po administered 30 mins before sucrose challenge. The experiment is classed as functional. A digest of the protocol: as §1
Experiment [10] relates to Rattus norvegicus. Kind of experiment: Antihyperglycemic activity against sucrose challenged streptozotocin-induced diabetic Sprague-Dawley albino rat assessed as reduction in blood glucose level administered orally 30 mins before sucrose challenge. The class given is functional. The following applies: po. The gist of the method: as §2
Experiment [11] relates to Mus musculus. Put plainly: Antihyperglycemic activity in C57BL/Ks db/db mouse assessed as reduction in blood glucose level at 100 mg/kg, po measured 6 days post dose by postprandial glucose tolerance test. The following applies: 144 h. The class given is functional. A digest of the protocol:
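C57BL/KsBom-db mice, 12–18 weeks, 40–50 g, 5 male and 5 female, at 23 °C with 12/12 h light cycle. Treated orally at 100 mg/kg, vehicle 1.0% gum acacia. Day 6 postprandial test: glucose at −0.5 h and 0 h, then at 1, 2, 3, 4 and 6 h after dosing.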

Experiment [12] relates to Mus musculus. Put plainly: Antihyperglycemic activity in C57BL/Ks db/db mouse assessed as reduction in blood glucose level at 100 mg/kg, po measured 10 days post dose by postprandial glucose tolerance test. The experiment is classed as functional. The following applies: 240 h, in the assay text read “oral glucose tolerance test” for “postprandial glucose tolerance test”. A digest of the protocol: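 db/db mice (C57BL/KsBom, 12–18 weeks, 40–50 g) given 100 mg/kg orally, vehicle 1.0% gum acacia. Day 10 OGTT after overnight fast: glucose at −30 min and drug given, then glucose at 0 min. Glucose 3 g/kg given, with readings at 30, 60, 90 and 120 min.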

In experiment [13] the test system is Mus musculus. Kind of experiment: Antidyslipidemic activity in C57BL/Ks db/db mouse assessed as reduction in plasma triglyceride level at 100 mg/kg, po. The experiment is classed as functional. The gist of the method:
(§3)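 db/db mice (C57BL/KsBom, 12–18 weeks, 5 male and 5 female) dosed orally at 100 mg/kg in 1.0% gum acacia. Blood collected on day 8 for serum lipids. Mean ± SD, n = 5, against vehicle-treated db/db controls; Dunnett's test.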

For experiment [14], the system named is Mus musculus. Put plainly: Antidyslipidemic activity in C57BL/Ks db/db mouse assessed as reduction in plasma cholesterol level at 100 mg/kg, po. The experiment is classed as functional. The gist of the method: as §3
Experiment [15] deals with Mus musculus. Kind of experiment: Antidyslipidemic activity in C57BL/Ks db/db mouse assessed as plasma HDL-cholesterol level at 100 mg/kg, po. The class given is functional. A digest of the protocol:
as §3

Experiment [16] has as its target T1, Tyrosine-protein phosphatase non-receptor type 1 (Homo sapiens, UniProt P18031).
T1 sequence (P18031 whole entry): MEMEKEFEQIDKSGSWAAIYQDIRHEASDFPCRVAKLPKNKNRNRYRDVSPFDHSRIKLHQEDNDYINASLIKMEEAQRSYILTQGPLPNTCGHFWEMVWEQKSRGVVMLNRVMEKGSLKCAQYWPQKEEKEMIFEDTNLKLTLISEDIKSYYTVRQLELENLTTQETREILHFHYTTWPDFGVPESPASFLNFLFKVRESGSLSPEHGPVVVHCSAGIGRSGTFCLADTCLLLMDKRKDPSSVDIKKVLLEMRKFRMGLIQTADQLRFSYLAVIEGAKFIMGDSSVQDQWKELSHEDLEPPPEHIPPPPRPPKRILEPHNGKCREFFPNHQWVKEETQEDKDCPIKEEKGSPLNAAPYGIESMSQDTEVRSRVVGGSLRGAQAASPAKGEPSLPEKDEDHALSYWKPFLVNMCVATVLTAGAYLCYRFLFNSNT
Put plainly: Inhibition of protein tyrosine phosphatase-1B at 10 uM incubated for 10 mins using pNPP substrate in presence of 0.01% Triton X-100 by modified Goldstein method. A digest of the protocol: (§4)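 PTP-1B: compound preincubated 10 min with enzyme, with or without 0.01% Triton X-100. Then 10 mM pNPP in 50 mM HEPES pH 7.0 with 1 mM DTT and 2 mM EDTA, 30 min at 37 °C. Stopped with 0.1 N NaOH; absorbance read at 410 nm. p-Nitrophenolate calculated using ε 1.78 × 10⁴ M⁻¹cm⁻¹. Sodium orthovanadate used as reference.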

Experiment [17] concerns the target T1, Tyrosine-protein phosphatase non-receptor type 1. Put plainly: Inhibition of protein tyrosine phosphatase-1B at 10 uM incubated for 10 mins using pNPP substrate in absence of Triton X-100 by modified Goldstein method. A digest of the protocol: as §4
The target of experiment [18] is T2, Tyrosine-protein phosphatase non-receptor type 1 (Homo sapiens) (UniProt P18031).
T2 sequence (whole entry): T1 sequence (P18031 whole entry)
Kind of experiment: Inhibition of protein tyrosine phosphatase-1B at 10 uM incubated for 10 mins using pNPP substrate by modified Goldstein method. The gist of the method: as §4

In experiment [19] the target is Dipeptidyl peptidase 4 (Homo sapiens) (UniProt P27487). Put plainly: Inhibition of DPP4 assessed as rate of substrate cleavage using Gly-Pro-AMC substrate by spectrofluorometry. A digest of the protocol: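 DPP-IV activity read by fluorescence at 37 °C, excitation 355 nm and emission 460 nm. Initial rate calculated over the first 15 min as increase in fluorescence intensity.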
Sequence of Dipeptidyl peptidase 4 (Homo sapiens) (P27487 whole entry, looked up): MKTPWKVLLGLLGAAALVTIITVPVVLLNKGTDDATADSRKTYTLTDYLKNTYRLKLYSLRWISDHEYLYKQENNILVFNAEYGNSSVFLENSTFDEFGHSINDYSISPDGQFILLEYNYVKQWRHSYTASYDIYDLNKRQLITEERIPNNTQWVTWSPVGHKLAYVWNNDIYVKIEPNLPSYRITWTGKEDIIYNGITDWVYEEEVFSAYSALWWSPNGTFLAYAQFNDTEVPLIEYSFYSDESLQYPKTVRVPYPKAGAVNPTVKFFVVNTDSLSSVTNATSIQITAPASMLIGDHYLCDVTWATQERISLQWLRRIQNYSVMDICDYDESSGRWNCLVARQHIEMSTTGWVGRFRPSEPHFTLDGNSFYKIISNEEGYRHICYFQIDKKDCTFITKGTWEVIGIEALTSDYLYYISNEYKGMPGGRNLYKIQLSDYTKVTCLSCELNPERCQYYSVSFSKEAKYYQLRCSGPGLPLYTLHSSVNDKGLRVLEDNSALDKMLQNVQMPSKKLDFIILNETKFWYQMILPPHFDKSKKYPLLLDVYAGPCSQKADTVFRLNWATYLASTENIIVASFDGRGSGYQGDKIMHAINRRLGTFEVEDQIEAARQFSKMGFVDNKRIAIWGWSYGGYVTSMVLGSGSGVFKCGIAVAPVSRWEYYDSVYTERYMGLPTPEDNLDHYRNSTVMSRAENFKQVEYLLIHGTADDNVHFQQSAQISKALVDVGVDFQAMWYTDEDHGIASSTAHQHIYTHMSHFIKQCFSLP

Experiment [20] concerns the target T3, Peroxisome proliferator-activated receptor gamma (Homo sapiens) (UniProt P37231).
T3 sequence (whole entry): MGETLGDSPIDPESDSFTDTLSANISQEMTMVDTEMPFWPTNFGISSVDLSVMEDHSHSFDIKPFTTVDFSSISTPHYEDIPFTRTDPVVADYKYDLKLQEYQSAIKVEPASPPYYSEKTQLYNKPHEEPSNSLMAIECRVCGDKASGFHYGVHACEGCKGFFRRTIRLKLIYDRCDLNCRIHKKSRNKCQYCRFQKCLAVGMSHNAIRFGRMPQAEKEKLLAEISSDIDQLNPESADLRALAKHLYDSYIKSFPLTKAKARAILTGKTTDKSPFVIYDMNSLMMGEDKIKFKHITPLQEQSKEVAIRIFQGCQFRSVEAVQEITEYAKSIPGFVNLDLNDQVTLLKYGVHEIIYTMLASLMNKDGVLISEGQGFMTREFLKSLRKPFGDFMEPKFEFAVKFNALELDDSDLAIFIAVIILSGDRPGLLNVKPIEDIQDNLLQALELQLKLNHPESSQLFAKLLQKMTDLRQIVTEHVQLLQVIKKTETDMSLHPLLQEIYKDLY
Kind of experiment: Activation of PPARgamma by receptor transactivation assay.

By inhibition in vivo is commonly meant the drop in the measured response relative to a control, in per cent. One may read the ED50 as the dose at which the effect has come halfway, by size or by number of responders. The term IC50 denotes the concentration needed to halve the response being measured. As usually defined, the inhibition is the share of the control response that was lost under treatment. In the case of `COc1ccc(-c2cc(-c3ccccc3)no2)c(OCCN2CCCCC2)c1`, the inhibition in vivo at 100 mg/kg in the experiment on Rattus norvegicus [1] turned out to be 27.6%; in the experiment with Rattus norvegicus [2] it was 17.6%; with Rattus norvegicus [3] it was 18.7%; with Rattus norvegicus [9] it was 20.7%; with Mus musculus [11] it was 17.4%; in the experiment with Mus musculus [12], 16.1%. In addition, the inhibition in vivo at 100 mg/kg is -7.5% in the experiment on Mus musculus [13] and -12.2% with Mus musculus [14]. Moreover, the “inhibition (INH)” value in the experiment filed under Mus musculus [4] worked out at 18.5%. Besides, the inhibition in vivo at 7.5 mg/kg with Rattus norvegicus [5] came out at 9.8%. Further, the inhibition in vivo at 15 mg/kg in the experiment on Rattus norvegicus [6] is 12.6%. Also, in the experiment with Rattus norvegicus [7], the inhibition in vivo at 25 mg/kg came out at 14%. Further, in the experiment on Rattus norvegicus [8], the inhibition in vivo at 50 mg/kg was determined as 16.7%. Also, the ED50 with Rattus norvegicus [10] worked out at 64.5 mg/kg. Besides, the Activity in the experiment on Mus musculus [15] turned out to be 1.3%. Moreover, the half-inhibitory concentration (IC50) was determined as 9 µM in [16] and 8.8 µM in experiment [17]. This compound also showed an inhibition in experiment [18] of 76.3%. Besides, the inhibition entry in experiment [19] is “inactive”. Further, in experiment [20], the outcome was inactive.
